# Assay results pooled from the literature.
# Each line is one published result; the experiments were not run side by side.
# RET: Proto-oncogene tyrosine-protein kinase receptor Ret (RET, Homo sapiens, UniProt P07949)
# LATS2: Serine/threonine-protein kinase LATS2 (LATS2, Homo sapiens, UniProt Q9NRM7)
# BAZ2A bromodomain: Bromodomain adjacent to zinc finger domain protein 2A, bromodomain (BAZ2A, Homo sapiens, UniProt Q9UIF9)
# ASH1L: Histone-lysine N-methyltransferase ASH1L (ASH1L, Homo sapiens, UniProt Q9NR48)
# Nos2: Nitric oxide synthase, inducible (Nos2, Mus musculus, UniProt P29477)
# MARK4: MAP/microtubule affinity-regulating kinase 4 (MARK4, Homo sapiens, UniProt Q96L34)
Structure (SMILES),target,assay,conditions,measurement,value
C=C(F)[C@](N)(CCCCN)C(=O)O,"Lysine decarboxylase (Hafnia alvei, UniProt P05033)","enzyme activity, inhibitor, absorbance",,KI (inactivation),620 µM
Nc1ncnc2occ(-c3ccc(NC(=O)Nc4cc(C(F)(F)F)ccc4F)cc3)c12,"Citron Rho-interacting kinase (CIT, Homo sapiens, UniProt O14578)","cell-free assay, inhibitor",20 µM,remaining signal,1.3%
Cc1nn(C)c2ncc(C(=O)NC(=O)Nc3ccc(F)c(C(F)(F)F)c3)cc12,"C5a anaphylatoxin chemotactic receptor 1 (C5AR1, Homo sapiens, UniProt P21730)","ligand displacement, radioligand",10 µM,inhibition,< 10%
CC(=O)c1cccc(NC(=O)Nc2cc3c(cc2Oc2ccccc2)n(C)c(=O)n3C)c1,RET,"enzyme activity, inhibitor, radiometric",0.1 µM,remaining activity,104%
Cn1cncc1C1=CN(c2ncnc3[nH]cnc23)CCS1,LATS2,"enzyme activity, inhibitor, radiometric",2 µM,inhibition,92.9%
CCOC(=O)N1CCN(c2nc(Nc3ccc(C)cc3)c3nn[nH]c3n2)CC1,RET,"enzyme activity, inhibitor, radiometric",10 µM,remaining activity,154%
N#Cc1ccc(/C=C/CN(CC[C@H](N)C(=O)O)C[C@H]2O[C@@H](n3cnc4c(N)ncnc43)[C@H](O)[C@@H]2O)cc1,"Phenylethanolamine N-methyltransferase (PNMT, Homo sapiens, UniProt P11086)","enzyme activity, inhibitor",10 µM,activity vs control,67%
Oc1ccc(-c2nc(-c3ccncc3)c(-c3ccc(F)cc3)[nH]2)cc1,BAZ2A bromodomain,"thermal stability, DSF",10 µM,ΔTm,0.16 °C
COc1ccc(OC)c(NC(=O)Nc2cc(OC)c3nc(NC(=O)c4ccccc4)sc3c2)c1,RET,"enzyme activity, inhibitor, radiometric",10 µM,remaining activity,94.4%
Cc1cc2c(cc1N1C(=O)c3cccc4c(Cl)ccc(c34)C1=O)n(C)c(=O)n2C,ASH1L,"thermal stability, DSF",10 µM,ΔTm,1.2 °C
CC(=O)C(Cl)C(C)=O,Nos2,"enzyme activity, inhibitor",1 mM,inhibition,> 40%
O=C(NCCCNc1nc(Nc2cccc(NC(=O)N3CCCC3)c2)ncc1I)c1cccs1,MARK4,"enzyme activity, inhibitor, radiometric",1 µM,remaining activity,2%
Cc1ccc(C(=O)Nc2ccc(CN3CCN(C)CC3)c(C(F)(F)F)c2)cc1C#Cc1cnc2cccnn12,"Phosphatidylinositol 5-phosphate 4-kinase type-2 gamma (PIP4K2C, Homo sapiens, UniProt Q8TBX8)",cell-free assay,23.5 nM,remaining signal,99%
O=C(CCCCCCCCc1ccc(O)cc1)c1c(O)cccc1O,"Bifunctional epoxide hydrolase 2 (EPHX2, Homo sapiens, UniProt P34913)","enzyme activity, inhibitor, fluorescence",100 µM,inhibition,93.5%
CC(C)[C@@H]1NC(=O)[C@@H]2CCCN2C(=O)[C@H](Cc2ccccc2)NC(=O)CSC[C@@H](C(=O)N[C@@H](Cc2ccc(O)cc2)C(N)=O)NC(=O)[C@H](Cc2c[nH]c3ccccc23)NC(=O)[C@H](CCCCN)NC(=O)[C@H](Cc2ccccc2)N(C)C(=O)[C@H](Cc2ccccc2)NC1=O,"Stimulator of interferon genes protein (STING1, Homo sapiens, UniProt Q86WV6, H232R)","thermal stability, DSF",200 µM,ΔTm,5.83 °C
COCC(=O)Nc1cc(C(=O)NCCc2cnn(C)c2)cc2ncn(CCc3ccccc3)c12,RET,"enzyme activity, inhibitor, radiometric",10 µM,remaining activity,109%
O=C(O)c1ncccc1O,Nos2,"enzyme activity, inhibitor",1 mM,inhibition,> 40%
COc1cc(-c2cc(-c3ccc(N4CCNCC4)cc3)cnc2C)cc(OC)c1OC,LATS2,"enzyme activity, inhibitor",0.1 µM,inhibition,1%
COCC(=O)Nc1cc(C(=O)N(C)CCc2c(C)n[nH]c2C)c2c(c1)ncn2Cc1ccc(F)cc1,RET,"enzyme activity, inhibitor, radiometric",10 µM,remaining activity,117%
O=c1cc(CCl)occ1O,Nos2,"enzyme activity, inhibitor",1 mM,inhibition,> 40%
COc1cc(NC(=O)Nc2ccc(C)c(F)c2)cc2sc(NC(=O)c3ccccc3)nc12,RET,"enzyme activity, inhibitor, radiometric",0.1 µM,remaining activity,107%
CO[C@]1(C(=O)N[C@@H](C)c2ccc(-n3cc(F)cn3)nc2)CC[C@H](c2nc(C)cc(Nc3cc(C)[nH]n3)n2)CC1,RET,"thermal stability, DSF",10 µM,ΔTm,11.6 °C
Cc1cnc(Nc2ccc(OCCN3CCCC3)cc2)nc1Nc1cccc(S(=O)(=O)NC(C)(C)C)c1,ASH1L,"thermal stability, DSF",10 µM,ΔTm,0.24 °C
O=C(COc1ccc(Cl)cc1C(=O)Nc1ccccc1)Nc1cc(Cl)ccc1-n1cncn1,RET,"enzyme activity, inhibitor, radiometric",10 µM,remaining activity,111%
CN(C)C1CCN(CC#Cc2nn(C3CCCC3)c3nc(NCc4ccccc4)ncc23)C1 (stereo not shown),"Tyrosine-protein kinase Lck (LCK, Homo sapiens, UniProt P06239)","enzyme activity, inhibitor, FRET",10 µM,inhibition,78%
CN1CCc2cc(Nc3ncc(C4CC4)c(NCCCNC(=O)C4CCC4)n3)ccc2C1,MARK4,"enzyme activity, inhibitor, radiometric",1 µM,remaining activity,3%
COc1ccc(NC(=O)Nc2cc(C)c3nc(NC(=O)c4ccccc4)sc3c2)c(OC)c1,RET,"enzyme activity, inhibitor, radiometric",10 µM,remaining activity,98.8%
C[S+]([O-])c1ccc(-c2nc(-c3ccncc3)c(-c3ccc(F)cc3)[nH]2)cc1 (stereo not shown),BAZ2A bromodomain,"thermal stability, DSF",10 µM,ΔTm,-0.19 °C
